Assay results as given in ChEMBL document CHEMBL1158068, “Chaetocochins A-C, epipolythiodioxopiperazines from Chaetomium cochliodes” (2006).
Values after ≈ are worked out from the molar mass of the structure shown.

Tests used:
Format in all cases: functional
[1] = Growth inhibition of human Bre-04 cells after 48 hrs by SRB assay; conditions: Bre04, 48 h
Procedure, shortened: (§1)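 ATCC cancer lines (Bre-04 = MDA-MB-231, Lu-04 = NCI-H460, N-04 = SF-268), cultured per supplier instructions. Cells seeded in 96-well plates, incubated 16 h at 37 °C, then exposed to a range of compound concentrations for 48 h. Taxol served as positive control. Cytotoxicity read by colorimetric sulforhodamine B (SRB) chemosensitivity assay.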

[2] = Growth inhibition of human Lu-04 cells after 48 hrs by SRB assay; conditions: Lu04, 48 h; procedure, shortened: as §1
[3] = Growth inhibition of human N-04 cells after 48 hrs by SRB assay; conditions: N04, 48 h; procedure, shortened: as §1

Row | SMILES | GI50 [1] | GI50 [2] | GI50 [3]
1 | CC(=O)O[C@H]1C(=O)[C@@]2(C)[C@H]([C@H](OC(=O)c3ccccc3)[C@]3(O)C[C@H](OC(=O)[C@H](O)[C@@H](NC(=O)c4ccccc4)c4ccccc4)C(C)=C1C3(C)C)[C@]1(OC(C)=O)CO[C@@H]1C[C@@H]2O [PACLITAXEL] | 0.04 µg/mL (≈ 0.0468 µM) | 0.03 µg/mL (≈ 0.0351 µM) | 0.04 µg/mL (≈ 0.0468 µM)
2 | CS[C@@]1(CO)C(=O)N(C)[C@@](Cc2cn([C@]34C[C@@]56SS[C@@](CO)(C(=O)N5[C@H]3Nc3ccccc34)N(C)C6=O)c3ccccc23)(SC)C(=O)N1C [CHAETOCOCHIN C] | 0.4 µg/mL (≈ 0.54 µM) | 1.9 µg/mL (≈ 2.56 µM) | 0.4 µg/mL (≈ 0.54 µM)
3 | CS[C@@]1(CO)C(=O)N(C)[C@@](Cc2cn([C@]34C[C@]5(SC)C(=O)N(C)[C@@](CO)(SC)C(=O)N5[C@H]3Nc3ccccc34)c3ccccc23)(SC)C(=O)N1C | 0.06 µg/mL (≈ 0.0778 µM) | 0.05 µg/mL (≈ 0.0648 µM) | 0.2 µg/mL (≈ 0.259 µM)
4 | CS[C@]12COCN3c4ccccc4[C@]4(C[C@]5(SC)C(=O)N(C)[C@@](CO)(SC)C(=O)N5[C@@H]34)n3cc(c4ccccc43)C[C@](SC)(C(=O)N1C)N(C)C2=O [CHAETOCOCHIN A] | 4.1 µg/mL (≈ 5.24 µM) | 3.4 µg/mL (≈ 4.34 µM) | 7 µg/mL (≈ 8.94 µM)
